Legend:
[1] = Macroscopic pKa value at 27 C, ionic strength 0.1 M; assay type: physicochemical
[2] = Macroscopic pKa value at 25 C, ionic strength 1 M; assay type: physicochemical
Method in brief: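 13C and 1H NMR titration in D2O, following chemical shifts against pD at 25 °C, ionic strength 1 M, with a 22 mM solution for the shift data. Carbons of the polyamine chain were assigned from shift data and total ionization shifts. Proton shifts were too small for quantitative analysis, so 1H titration curves were used only qualitatively.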

[3] = Macroscopic pKa value at 25 C, ionic strength 0.1 M; assay type: physicochemical

pKa ([1]; read-out: pK1) | pKa ([1]; read-out: pK2) | pKa ([1]; read-out: pK3) | pKa ([1]; read-out: pK4) | pKa ([2]; read-out: pK1) | pKa ([2]; read-out: pK2) | pKa ([2]; read-out: pK3) | pKa ([3]; read-out: pK1) | pKa ([3]; read-out: pK2) | pKa ([3]; read-out: pK3) | pKa (physchem) | SMILES | pKa ([2]; read-out: pK4)
7.59 | 9.24 | 10.5 | 11.1 |  |  |  |  |  |  |  | NCCCCNCCCNCCCN | 
 |  |  |  | 8.69 | 9.31 | 10.7 | 7.91 | 8.68 | 10.2 | 10.6 | NCCCNCCCCNCCCN [SPERMINE] | 10.8

More lines, now with the values behind:

SMILES | pKa ([1]; read-out: pK1) | pKa ([1]; read-out: pK2) | pKa ([1]; read-out: pK3) | pKa ([1]; read-out: pK4) | pKa ([2]; read-out: pK1) | pKa ([2]; read-out: pK2) | pKa ([2]; read-out: pK3) | pKa ([3]; read-out: pK1) | pKa ([3]; read-out: pK2) | pKa ([3]; read-out: pK3) | pKa (physchem) | pKa ([2]; read-out: pK4)
CCCC(=O)NC(Cc1ccc(O)cc1)C(=O)NCCCNCCCCNCCCN (stereo unspecified) |  |  |  |  | 8.5 | 9.5 | 10.4 |  |  |  |  | 11.4
NCCCCNCCCN [SPERMIDINE] |  |  |  |  | 8.93 | 10.3 | 10.9 | 8.15 | 9.74 | 10.2 |  | 
NCCCNCCCNCCCN [THERMINE] | 7.36 | 8.81 | 10.1 | 10.8 |  |  |  |  |  |  |  | 
